Source: ChEMBL document CHEMBL1143161, “Non-charged thiamine analogs as inhibitors of enzyme transketolase” (Bioorg Med Chem Lett, 2008)

Columns and labels:
[1] = biological target: T1, Transketolase (Homo sapiens, UniProt P29401); test: Inhibition of apo-transketolase
T1 sequence (P29401 whole entry): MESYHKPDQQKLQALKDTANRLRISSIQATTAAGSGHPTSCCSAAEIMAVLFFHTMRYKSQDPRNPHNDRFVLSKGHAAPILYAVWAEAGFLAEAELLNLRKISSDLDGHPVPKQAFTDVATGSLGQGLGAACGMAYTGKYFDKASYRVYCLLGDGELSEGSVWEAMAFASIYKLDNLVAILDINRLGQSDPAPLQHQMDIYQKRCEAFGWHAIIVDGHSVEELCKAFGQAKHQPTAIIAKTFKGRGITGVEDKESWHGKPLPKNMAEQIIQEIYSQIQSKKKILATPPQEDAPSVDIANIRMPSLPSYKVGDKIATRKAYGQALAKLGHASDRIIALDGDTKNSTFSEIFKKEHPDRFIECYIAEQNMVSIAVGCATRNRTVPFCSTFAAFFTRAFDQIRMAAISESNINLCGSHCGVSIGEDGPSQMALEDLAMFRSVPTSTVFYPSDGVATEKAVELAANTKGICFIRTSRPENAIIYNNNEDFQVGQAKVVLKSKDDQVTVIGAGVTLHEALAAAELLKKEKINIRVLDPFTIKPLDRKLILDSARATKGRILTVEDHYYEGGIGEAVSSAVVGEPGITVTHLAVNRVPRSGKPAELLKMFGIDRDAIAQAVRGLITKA

[2] = biological target: T1, Transketolase; test: Inhibition of transketolase in human HCT116 cells; assay type: cell-based, HCT-116
Procedure, shortened: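 Cellular TK assay in human colon cancer HCT-116 cells, run in triplicate. EC50 reported as the average, with data within 4-fold of the mean.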

[3] = biological target: T1, Transketolase; test: Inhibition of apo-transketolase by coupled TPPK/Apo-TK enzymatic assay
Procedure, shortened: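 Each compound was first checked for pyrophosphorylation by TPPK, with thiamine as the control substrate; pyrophosphorylation was scored relative to thiamine. Compounds were then tested for competition with TPP in inhibiting TK activity. Kd is the average of at least three experiments, with data within 2-fold of the mean.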

Row | Kd [1] | EC50 [2] | Kd [3] | SMILES
1 | 34 µM | 2.71 µM | – | Cc1ncc(Cn2c(C)c(CCO)sc2=O)c(N)n1 [THIAMINE THIAZOLONE]
2 | 18 µM | 1.2 µM | 0.012 µM | Cc1ncc(Cc2csc(CCO)c2C)c(N)n1 [3-DEAZATHIAMINE]
3 | 6800 µM | – | – | Cc1ncc(C[n+]2csc(CCO)c2C)c(N)n1 [THIAMINE ION]
4 | – | 25 µM | 0.063 µM | Cc1c(Cc2cnc(C(F)(F)F)nc2N)csc1CCO
5 | > 500 µM | 0.66 µM | 0.06 µM | Cc1c(Cc2cnc(C3CC3)nc2N)csc1CCO

The next lines start with the molecule.

Row | SMILES | Kd [1] | EC50 [2] | Kd [3]
6 | Cc1ncc(Cc2[nH]nc(CCO)c2C)c(N)n1 | – | 17 µM | –
7 | CC(=O)Nc1ncc(Cc2csc(CCO)c2C)c(N)n1 | 1.1 µM | 6.3 µM | 0.003 µM
8 | Cc1ncc(Cc2c(C)c(CCO)nn2C)c(N)n1 | – | 1.1 µM | –
9 | Cc1ncc(Cn2c(C)c(CCO[P@@](=O)(O)OP(=O)(O)O)sc2=O)c(N)n1 | 0.016 µM | – | –
10 | Cc1ncc(Cc2nn(C)c(CCO)c2C)c(N)n1 | – | 4.7 µM | –
11 | Cc1c(Cc2cnc(-c3ccccc3)nc2N)csc1CCO | > 500 µM | > 10 µM | 0.23 µM
12 | Cc1c(Cc2cnc(C(C)C)nc2N)csc1CCO | > 500 µM | 2.6 µM | 0.064 µM
13 | Cc1ccc(Cn2c(C)c(CCO)sc2=O)c(N)n1 | > 500 µM | 3.24 µM | –
14 | Cc1c(Cc2cncnc2N)csc1CCO | > 100 µM | 52 µM | –
15 | Cc1c(Cc2cnc(N)nc2N)csc1CCO | 2.2 µM | 8.5 µM | –
